This note sets out measurements from ChEMBL document CHEMBL4765230, “Discovery of Orally Efficacious Phosphoinositide 3-Kinase δ Inhibitors with Improved Metabolic Stability” (J Med Chem, 2016).

Each structure is given as a SMILES string.

Series [1] in a line: Clearance in cynomolgus monkey at 1 mg/kg, iv measured over 24 hrs by LC/MS/MS analysis. Type of series: ADME, organism-based, Macaca fascicularis. Particulars: in vivo. The essentials: (§1)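 Intravenous 1 mg/kg and oral 5 mg/kg doses. Vehicle: 5% ethanol/55% PEG 400/40% water for rats and dogs; 5% ethanol/22% PEG 400/73% water for cynomolgus; 5% ethanol/25% PEG 400/70% water for rhesus. Half-life and MRT from iv; mean ± SD, n = 3 per route.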

In series [2] the test system is Rattus norvegicus. Kind of series: Antiarthritic activity in Lewis rat model of Freund's incomplete adjuvant-induced arthritis assessed as inhibition of pannus formation at 0.3 to 3 mg/kg, po bid administered for 7 days at 12 hrs interval starting from day 10 to day 16 post-immunization by microscopic analysis relative to control. Type of series: functional. Details: scale not given: the % may be the effect or the level left. Conditions: dose 0.3-3 mg/kg, time 7 day. The essentials: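 Female Lewis rats with established collagen-induced arthritis dosed orally twice daily for 7 days at 0.3, 1 and 3 mg/kg, starting day 10 after second collagen immunization. Joint histopathology scored for pannus formation, cartilage damage, bone resorption and periosteal bone formation; ED50 derived. n = 8/treatment group, n = 4 normal controls.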

In series [3] the target is T1, Phosphatidylinositol 4,5-bisphosphate 3-kinase catalytic subunit delta isoform (Homo sapiens, UniProt O00329).
T1 sequence (O00329 whole entry): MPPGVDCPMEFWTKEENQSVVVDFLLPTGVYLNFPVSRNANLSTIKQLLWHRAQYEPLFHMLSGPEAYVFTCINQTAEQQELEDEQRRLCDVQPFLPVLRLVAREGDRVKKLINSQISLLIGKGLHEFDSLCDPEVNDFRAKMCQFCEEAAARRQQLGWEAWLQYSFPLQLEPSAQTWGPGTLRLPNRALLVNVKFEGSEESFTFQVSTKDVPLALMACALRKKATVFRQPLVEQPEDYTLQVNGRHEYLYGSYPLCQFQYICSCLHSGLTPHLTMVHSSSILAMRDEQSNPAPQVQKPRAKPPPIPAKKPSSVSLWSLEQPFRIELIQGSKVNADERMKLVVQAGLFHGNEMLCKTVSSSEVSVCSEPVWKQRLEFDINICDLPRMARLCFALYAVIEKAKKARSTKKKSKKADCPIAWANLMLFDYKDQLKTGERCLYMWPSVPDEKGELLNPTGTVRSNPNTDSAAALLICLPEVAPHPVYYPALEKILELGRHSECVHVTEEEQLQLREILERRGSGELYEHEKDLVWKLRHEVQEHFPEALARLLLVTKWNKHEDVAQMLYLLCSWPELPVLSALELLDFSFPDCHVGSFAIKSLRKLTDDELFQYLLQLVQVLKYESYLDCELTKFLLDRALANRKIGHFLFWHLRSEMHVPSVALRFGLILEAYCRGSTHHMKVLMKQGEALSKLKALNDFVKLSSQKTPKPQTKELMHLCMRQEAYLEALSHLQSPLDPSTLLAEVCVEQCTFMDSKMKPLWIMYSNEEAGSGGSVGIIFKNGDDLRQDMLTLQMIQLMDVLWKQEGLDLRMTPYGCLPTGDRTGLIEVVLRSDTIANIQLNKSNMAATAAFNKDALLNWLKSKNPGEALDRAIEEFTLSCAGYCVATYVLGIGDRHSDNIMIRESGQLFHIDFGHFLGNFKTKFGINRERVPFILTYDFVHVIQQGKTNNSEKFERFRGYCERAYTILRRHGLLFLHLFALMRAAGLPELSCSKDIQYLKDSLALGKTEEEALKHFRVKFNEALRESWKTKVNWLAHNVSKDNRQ
Kind of series: Inhibition of PI3K p110delta in human basophil assessed as reduction in anti-FCepsilonR1 mAb-stimulated basophil activation preincubated for 60 mins followed by anti-FCepsilonR1 mAb stimulation and measured after 25 mins by flow cytometry analysis. For orientation: Flow cytometry measures light scatter and fluorescence of single cells or particles in a stream.

Series [4] in a line: Cmax in Lewis rat at 5 mg/kg, po administered as single dose measured at 2 hrs. Type of series: ADME, organism-based. Details: route oral, dose 5 mg/kg, time 2 hrs. Particulars: in vivo. The essentials:
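Female Lewis rats given a single oral dose of 1 or 5 mg/kg; plasma concentration–time profiles determined; mean ± SD, n = 3.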

Series [5] has as its system Rattus norvegicus. The series is described as follows: Antiarthritic activity in Lewis rat model of Freund's incomplete adjuvant-induced arthritis assessed as reduction in ankle swelling at 3 mg/kg, po bid administered for 7 days at 12 hrs interval starting from day 10 to day 16 post-immunization by caliper method relative to control. The series is classed as functional. Details: scale not given: the % may be the effect or the level left. Particulars: time 7 day. The essentials: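 Established collagen-induced arthritis in female Lewis rats; oral dosing twice daily for 7 days from day 10 after second immunization. Right and left ankle diameters measured by caliper daily, days 9–18; ankle diameter AUC over days 11–18 compared with arthritic vehicle group (ANOVA, p < 0.05). n = 8/treatment group.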

Series [6] is described as follows: In vivo inhibition of PI3Kdelta in Lewis rat model of Freund's incomplete adjuvant-induced arthritis at 1 mg/kg, po bid administered for 7 days at 12 hrs interval starting from day 10 to day 16 post-immunization relative to control. Particulars: 168 h, time 7 day. Type of series: functional. The essentials:
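CIA Lewis rats dosed orally twice daily for 7 days at 0.3, 1 or 3 mg/kg; blood/plasma drug levels taken on day 7, 12 h after final dose, and related to PI3Kδ inhibition at trough.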

Series [7] addresses Phosphatidylinositol 4,5-bisphosphate 3-kinase catalytic subunit gamma isoform (Homo sapiens, UniProt P48736). Kind of series: Inhibition of PI3K p110gamma in human basophil assessed as reduction in fMLP-induced basophil activation in presence of 25% serum by flow cytometry analysis. Type of series: tissue-based. The method, boiled down:
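Basophil activation via fMLP (p110γ) in 25% serum or in isolated WBCs in low serum, with increasing compound concentrations. Anti-CD63-FITC/anti-CCR3-PE staining; ≥150 (25% serum) or ≥75 (low serum) CCR3-high basophils gated; % CD63-positive normalized to 0.3% DMSO vehicle; concentration corrected for reagent dilution.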

Series [8] in a line: Terminal half life in rhesus monkey at 1 mg/kg, iv measured over 24 hrs by LC/MS/MS analysis. Type of series: ADME, organism-based, Macaca mulatta. Particulars: in vivo, read-out: beta t1/2 (converted). The method, boiled down: (§2)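 Single intravenous dose of 1 mg/kg. Vehicles: rats and dogs 5% ethanol/55% PEG 400/40% water; cynomolgus monkeys 5% ethanol/22% PEG 400/73% water; rhesus monkeys 5% ethanol/25% PEG 400/70% water. Plasma concentration–time data gave Vss and iv half-life. Reported as mean ± SD, n = 3.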

Series [9] addresses Phosphatidylinositol 4,5-bisphosphate 3-kinase catalytic subunit beta isoform (Homo sapiens, UniProt P42338). The series is described as follows: Inhibition of PI3K p110beta in human PC-3 cells assessed as reduction in AKT phosphorylation at S473 residue measured after 2 hrs by TR-FRET analysis. Type of series: cell-based. The essentials:
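PC3 cells quiesced 2 h at 37 °C/5% CO2 in DMEM with 0.1% FBS/1% PSG, then plated at 25 000 cells/well onto prespotted compound dilutions and incubated 2 h. Lysates were read for Akt and phospho-Akt S473 by TR-FRET (Eu-cryptate Akt donor, d2 phospho-Akt acceptor). Data normalized to 1 μM wortmannin and DMSO controls; four-parameter fit; triplicate; geometric mean.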

Series [10] addresses T2, Phosphatidylinositol 4,5-bisphosphate 3-kinase catalytic subunit delta isoform (Homo sapiens) (UniProt O00329).
T2 sequence (whole entry): T1 sequence (O00329 whole entry)
Conditions: Blood, time 7.0 day.

The nature of series [11]: Clearance in rhesus monkey at 1 mg/kg, iv measured over 24 hrs by LC/MS/MS analysis. Particulars: in vivo. The series is classed as ADME, organism-based, Macaca mulatta. The essentials: as §1
Series [12] is described as follows: Terminal half life in Sprague-Dawley rat at 1 mg/kg, iv measured over 24 hrs by LC/MS/MS analysis. The series is classed as ADME, organism-based. Conditions: in vivo, read-out: beta t1/2 (converted). The essentials:
as §2

Sequence of Phosphatidylinositol 4,5-bisphosphate 3-kinase catalytic subunit gamma isoform (P48736 whole entry, canonical isoform): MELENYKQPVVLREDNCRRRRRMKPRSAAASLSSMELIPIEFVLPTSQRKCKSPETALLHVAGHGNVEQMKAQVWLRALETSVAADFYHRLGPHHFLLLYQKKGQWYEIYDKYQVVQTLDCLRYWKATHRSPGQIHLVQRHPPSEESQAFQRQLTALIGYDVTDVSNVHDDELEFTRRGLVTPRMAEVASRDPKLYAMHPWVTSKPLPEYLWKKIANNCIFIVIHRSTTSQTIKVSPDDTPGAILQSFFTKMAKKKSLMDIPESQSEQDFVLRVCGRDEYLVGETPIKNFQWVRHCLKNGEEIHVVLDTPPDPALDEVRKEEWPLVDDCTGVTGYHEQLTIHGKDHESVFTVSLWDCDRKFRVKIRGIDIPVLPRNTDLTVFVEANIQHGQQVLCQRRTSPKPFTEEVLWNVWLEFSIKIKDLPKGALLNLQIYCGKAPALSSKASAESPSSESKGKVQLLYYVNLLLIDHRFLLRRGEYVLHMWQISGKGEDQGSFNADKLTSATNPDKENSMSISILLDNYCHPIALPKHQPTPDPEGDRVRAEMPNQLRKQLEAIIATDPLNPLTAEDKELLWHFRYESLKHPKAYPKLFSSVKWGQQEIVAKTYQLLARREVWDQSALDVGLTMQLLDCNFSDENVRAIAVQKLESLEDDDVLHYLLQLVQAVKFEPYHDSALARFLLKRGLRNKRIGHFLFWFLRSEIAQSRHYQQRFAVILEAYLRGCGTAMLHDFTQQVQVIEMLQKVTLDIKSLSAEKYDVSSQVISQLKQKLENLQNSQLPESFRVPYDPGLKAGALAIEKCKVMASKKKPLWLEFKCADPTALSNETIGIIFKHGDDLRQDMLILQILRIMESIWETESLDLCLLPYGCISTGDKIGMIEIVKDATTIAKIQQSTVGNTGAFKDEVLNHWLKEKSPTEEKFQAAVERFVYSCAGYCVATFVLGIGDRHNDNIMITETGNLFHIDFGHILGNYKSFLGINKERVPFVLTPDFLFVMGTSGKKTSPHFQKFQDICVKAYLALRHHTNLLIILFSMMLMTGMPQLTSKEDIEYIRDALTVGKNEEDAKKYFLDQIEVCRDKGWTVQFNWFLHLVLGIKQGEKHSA
Sequence of Phosphatidylinositol 4,5-bisphosphate 3-kinase catalytic subunit beta isoform (P42338 whole entry, canonical isoform): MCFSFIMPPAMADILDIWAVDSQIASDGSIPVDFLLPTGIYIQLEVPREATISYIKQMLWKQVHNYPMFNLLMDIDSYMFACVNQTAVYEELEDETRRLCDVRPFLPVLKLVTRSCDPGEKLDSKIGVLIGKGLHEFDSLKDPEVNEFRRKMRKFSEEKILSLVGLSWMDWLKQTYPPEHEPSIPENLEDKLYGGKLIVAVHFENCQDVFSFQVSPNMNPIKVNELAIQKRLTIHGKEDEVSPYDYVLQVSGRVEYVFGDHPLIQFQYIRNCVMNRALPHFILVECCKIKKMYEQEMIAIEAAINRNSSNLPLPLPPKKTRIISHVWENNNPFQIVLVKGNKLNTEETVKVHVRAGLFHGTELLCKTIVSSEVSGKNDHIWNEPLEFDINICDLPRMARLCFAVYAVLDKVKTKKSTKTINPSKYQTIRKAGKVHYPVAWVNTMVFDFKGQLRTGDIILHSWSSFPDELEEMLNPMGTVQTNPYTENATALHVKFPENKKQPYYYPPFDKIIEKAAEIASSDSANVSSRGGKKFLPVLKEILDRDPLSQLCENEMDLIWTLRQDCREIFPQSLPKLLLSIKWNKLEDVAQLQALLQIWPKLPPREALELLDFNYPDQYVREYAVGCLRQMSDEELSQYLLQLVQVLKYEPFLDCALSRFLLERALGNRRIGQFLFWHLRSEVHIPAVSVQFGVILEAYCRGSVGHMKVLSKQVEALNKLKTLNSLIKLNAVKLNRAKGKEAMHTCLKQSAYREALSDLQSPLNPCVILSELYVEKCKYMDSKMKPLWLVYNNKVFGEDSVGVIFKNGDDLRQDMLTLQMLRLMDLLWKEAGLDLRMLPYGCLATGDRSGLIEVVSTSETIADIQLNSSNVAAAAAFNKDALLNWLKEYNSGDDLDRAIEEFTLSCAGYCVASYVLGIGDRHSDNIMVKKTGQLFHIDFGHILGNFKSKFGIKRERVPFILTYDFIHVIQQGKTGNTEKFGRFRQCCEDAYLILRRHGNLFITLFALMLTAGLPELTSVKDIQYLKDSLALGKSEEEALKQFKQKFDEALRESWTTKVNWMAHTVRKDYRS

Take `N#Cc1c(N)nc(N)nc1N[C@H](c1nc2c(F)ccc(Cl)c2c(=O)n1-c1cccnc1)C1CC1` [GS-9901]: the clearance – broadly, the volume of plasma or blood freed of the substance per unit of time – in [1] is 6.83 mL/min/kg; in [11] it was 11.7 mL/min/kg. The Activity in the series with Rattus norvegicus [2] came out at 58%; in the series on Rattus norvegicus [5], 65%. The EC50 (commonly the concentration needed to bring the measured effect to its halfway point) in [3] stood at 0.31 nM; in series [7], 581 nM; in series [9], 42 nM. The Cmax (in general, the maximum level reached in the sampled fluid or tissue) in [4] stood at 1780 nM. Also, the inhibition in vivo (usually the percentage by which the read-out fell short of the control) at 1 mg/kg in series [6] was determined as 80%. Besides, the results for the half-life in series [8] and in [12] were 147 min and 122 min, respectively. For the same compound, the 90% effect concentration (EC90) (usually the concentration at which the effect reaches the 90% level) in series [10] worked out at 21 nM.
